Experiment: Toxicity liver stage against HepG2, at 10uM
Format: cell-based
Design: test concentration 10 uM, cell line HepG2-A16-CD81EGFP
Settings: human, HepG2-A16-CD81EGFP cells; read-out: INHIBITION
In short: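 Uninfected HepG2-A16-CD81EGFP cells, 3 × 10^3 per well, 1536-well, plated on prespotted compound at 10 μM final, parasite-free screening media added to match infected plates; puromycin 10 μM positive, DMSO 0.5% negative; run in parallel with 48 h PbLuc assay at 37 °C, 5% CO2; viability by CellTiter-Glo luminescence, normalized to controls.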

| Compound | cytotoxicity at 10 µM [%] |
| --- | --- |
| O=C(NC[C@H]1Cn2c(-c3ccccc3)cnc2CO1)C1CCOCC1 | -0.869 |
| F[C@@H]1CN(C2CCC2)C[C@@H]1OCc1nc2ncccc2[nH]1 | -6.66 |
| CCCC1CN(CCOc2ccccc2)C(=O)c2cccnc2O1 (stereo not drawn) | -6.77 |
| CC(C)c1sc(Cl)nc1C(=O)N1CCN(c2ccccn2)CC1 | -43.8 |
| CC1CCN(c2cc(NC(=O)C3CC3)ncn2)CC1 | -8.67 |
| COCCNC(=O)NCc1cc(-c2cccs2)n(C2CCCC2)n1 | -10.5 |
| CCc1ccc(CN2CCC3(CCCN(C(=O)N(C)C)C3)C2)o1 (stereo not drawn) | 7.07 |
| Cc1noc([C@]23COC[C@H]2CN(S(=O)(=O)N(C)C)C3)n1 | 10.9 |
| O=S(=O)(C1CC1)N1CC[C@]2(C[C@H](OCC3CCOCC3)CO2)C1 | 8.64 |
| Cc1noc(C2CCC3(CCN(C(=O)c4cnn(C)c4)CC3)O2)n1 (stereo not drawn) | 8.77 |
| CCS(=O)(=O)N1CCC2(CC(=O)N(c3cncnc3)C2)C1 (stereo not drawn) | -0.298 |
| COC[C@H]1CNC(=O)[C@@H]2CCN(Cc3cccc(C)n3)CC[C@H]12 | 16.7 |
| Cc1nnc(N2C[C@H](OCCCn3cccn3)[C@H]3OCCC[C@H]32)s1 | 13.8 |
| Cc1occc1C(=O)N1C[C@@H]2CCCO[C@@H]2[C@H](N(C)Cc2ccco2)C1 | 6.67 |
| Cn1cc(C[C@H]2[C@@H](O)CCN2C(=O)C2CCC2)cn1 | -7.44 |
| CSc1nc2cc(C)n(CC(=O)NC(C)C)c2c(=O)n1CC(C)C | -4.1 |
| CNc1oc(-c2ccc(OC)c(S(=O)(=O)N3CCCCC3)c2)nc1C#N | 10.4 |
| Cc1nn(C)c2c(N3CCN(C(=O)C4CCCCC4)CC3)ncnc12 | 12.3 |
| Cc1cc(C)n(CCNc2ncnc3c2NC(=O)CN3)n1 | 6.61 |
| CC(C)c1nccn1-c1cncc(C2CCCN(C3CCCCC3)C2)n1 (stereo not drawn) | -9.97 |
| Cc1cc(C(=O)Nc2ccc3c(c2)N(C)CCN(C)C3)on1 | 7.34 |
| COc1c(CNCCc2c[nH]c3cc(F)ccc23)c(C(C)C)nn1C | 4.64 |

| Compound | cytotoxicity at 10 µM [%] |
| --- | --- |
| CCOc1cccc(NC(=O)c2cc(C)on2)n1 | -2.14 |
| CCN(C)C(=O)c1cccc(C(=O)N(C)Cc2cccc(O)c2)c1 | 11.7 |
| c1ccc2c(c1)OCCC2NCc1ccc(N2CCOCC2)cc1 (stereo not drawn) | -13.7 |
| CCC1CN(C)c2ccccc2CN1C(=O)CCn1cncn1 (stereo not drawn) | -1.87 |
| O=C(NCC(O)Cc1ccccc1)c1ccc2[nH]c(=O)[nH]c2c1 (stereo not drawn) | 4.14 |
| Cc1cc(C)nc(NC2CCN(CCOC(C)C)CC2)n1 | -10.8 |
| N#CCCN(Cc1ccco1)C(=O)CCCNC(=O)c1ccccc1 | 8.15 |
| COc1ccc2c(c1)NC(=O)C2OC(=O)CC(C)(C)C (stereo not drawn) | 2.41 |
| Cc1noc(C)c1C(=O)NCc1cc[nH]n1 | 9.31 |
| COC(=O)CCN(CC1CCOC1)C1CC1 (stereo not drawn) | -9.66 |
| Cn1ccnc1COc1ccc(NC(=O)C2CCCO2)cc1 (stereo not drawn) | -14.9 |
| CN(Cc1cccs1)C(=O)c1ccc(N2CCOCC2)c(F)c1 | -5.56 |
| CCC(=O)NCC(=O)Nc1c(C)cnn1Cc1cc(F)ccc1F | -2.59 |
| NC(=O)C1CCCN1Cc1cccc(NC(=O)c2ccc(Cl)cc2F)c1 (stereo not drawn) | 18.6 |
| O=C(C(CNCc1ccco1)c1ccccc1)N1CCOCC1 (stereo not drawn) | -2.1 |
| N#Cc1cccc(OCCN2CCCC2C(=O)Nc2nccs2)c1 (stereo not drawn) | 2.94 |
| Cc1nc(N2CCN(C(=O)NCc3cscn3)CC2)sc1C | -11.3 |
| CC(C)(C)c1nnc(CN(Cc2cccs2)CC2CCCO2)o1 (stereo not drawn) | 15.8 |
| Oc1ccc(N(CCc2ccccc2)CCn2cncn2)cc1 | 4.21 |
| COCCCNS(=O)(=O)c1cc(Br)sc1C | -6.14 |
| COCc1cccc(NC(C(N)=O)c2ccc(Br)cc2)c1 (stereo not drawn) | 2.94 |
| CN(C(=O)CN1CCCc2cc(F)cc(F)c21)c1ccccc1 | 14.2 |

| Compound | cytotoxicity at 10 µM [%] |
| --- | --- |
| Cc1noc(C)c1CS(=O)(=O)CC(=O)N(C)Cc1cccc(F)c1 | -8.1 |
| Cc1cc(C(=O)NS(=O)(=O)Cc2ccon2)c(C)o1 | 4.42 |
| CC(C)N(Cc1ccc(C#N)cc1)C(=O)Nc1ccncc1 | 3.9 |
| COCCc1noc(CN(C)c2nccc(C)n2)n1 | 9.34 |
| CC(C)CC(C#N)NC(=O)c1ccc(Oc2cccnc2)cc1 (stereo not drawn) | -11.4 |
| CN1CCCC(NC(=O)c2ccc(C(=O)c3cc[nH]c3)cc2)C1 (stereo not drawn) | 11.9 |
| CS(=O)(=O)N1CCO[C@@H]2CN(C(=O)N3CCCC3)CC[C@@H]2C1 | -101 |
| Cc1ccc(CNCC2Cn3nncc3CO2)o1 (stereo not drawn) | -113 |
| Cc1cc(C(=O)N2CCc3ncc(CN4CCCCC4)n3CC2)no1 | -100 |
| Cc1ccc(CN(C)Cc2nc3ccc(F)cc3[nH]2)cn1 | -5.16 |
| CCCc1nnc(N2CCN(c3ccccc3F)CC2)o1 | 5.85 |
| CC(NC(=O)C1CCN(C(=O)C2CC2)CC1)c1nncn1C(C)C (stereo not drawn) | 1.33 |
| Cc1nnc(NC(=O)N2CCCCC2CCO)s1 (stereo not drawn) | -43.2 |
| CSCCC(=O)N1CCC(c2nccn2CCN(C)C)CC1 | -4.17 |
| CN(C)C(=O)N1CCCC(C(=O)N(C)Cc2cnc(N)nc2)C1 (stereo not drawn) | -2.81 |
| Cc1cc(C)n(CC(=O)N2CCCCC2CCN2CCCC2=O)c(=O)n1 (stereo not drawn) | 5.09 |
| CC(C)(C)C(=O)N1CCC(n2cc(C3(O)CCCC3)nn2)CC1 | 3.15 |
| Cc1c(C(C)NC(=O)Nc2ccc(F)cc2F)cnn1C (stereo not drawn) | -46.2 |
| Cc1ccnn1CCC(=O)N1CCOC(CCc2ccccc2)C1 (stereo not drawn) | -51.1 |
| O=C1NCC2(CCCN(Cc3ccccc3OCCO)C2)O1 (stereo not drawn) | -39.2 |
| COCc1nnc(C(=O)N2CCCC(O)C2)o1 (stereo not drawn) | 1.31 |
| CCc1cc(CN(C)C(=O)CN2CC3(CCNCC3)OC2=O)on1 | 0.394 |

| Compound | cytotoxicity at 10 µM [%] |
| --- | --- |
| CC(C(=O)O)N1CCc2onc(-c3ccc(F)c(F)c3)c2C1 (stereo not drawn) | 14.9 |
| O=C(c1cc(Cn2ccc3ccccc32)[nH]n1)N1CCC[C@H]1CO | -1.99 |
| N[C@H]1CN(S(=O)(=O)N2CCCC2)C[C@@H]1c1ccccc1 | 6.86 |
| CCN(C)Cc1cnc(S(=O)(=O)CC)n1CCOC | 4.38 |
| Cc1cc(C)n(CC2CN(CC(=O)Nc3ccncc3)CCO2)n1 (stereo not drawn) | -3.18 |
| Cc1cnn(C2CCCN(C(=O)c3ccc(C(N)=O)cn3)C2)c1 (stereo not drawn) | -7.35 |
| Cc1cc(CN2CCN(C(=O)NCc3c(C)noc3C)CC2)on1 | 0.386 |
| CC(C)(C)NC(=O)NC(=O)CN1C=Nc2ccccc2S1(=O)=O | -8.68 |
| CN(Cc1cccc(C#N)c1)Cc1nc2c(cnn2C)c(=O)[nH]1 | -8.7 |
| CC(C)(C)c1nc(CN2CCOC(Cn3cncn3)C2)cs1 (stereo not drawn) | -7.2 |
| CN(C)C(=O)CCS(=O)(=O)Cc1cc(Cl)c2c(c1)OCO2 | -5.09 |
| Cc1ccc(C(=O)NS(=O)(=O)c2ccccc2Br)c(=O)[nH]1 | -0.704 |
| Cc1nc(C2CCCN2CC(=O)NCCc2ccc(Cl)cc2)no1 (stereo not drawn) | 8.52 |
| Cc1cc(CNC(=O)N(Cc2ccc(F)cc2F)C2CC2)no1 | -18.5 |
| COc1ccc2cc(C(=O)N3CCCC(n4ccnc4C)C3)[nH]c2c1 (stereo not drawn) | -9.74 |
| CCN1CCN(C2CCN(Cc3nc(C)c(C)o3)CC2)C1=O | -9.92 |
| Cc1nc(CN2CCCC(NCCOc3ccccc3C#N)C2)no1 (stereo not drawn) | -1.13 |
| O=C(NCCNC(=O)c1scnc1Cl)c1ccccc1Cl | -0.524 |
| O=C(NCCc1coc(-c2ccccc2)n1)NC1CC1 | -18.5 |
| CNS(=O)(=O)Cc1ccc(CNc2cncc(-n3cccn3)n2)cc1 | -4.66 |
| CN(Cc1ccsc1)C(=O)c1cccc(NS(C)(=O)=O)c1 | -5.72 |
| CC(NC(=O)NCCCN(C)C)c1ccc2c(c1)CCC(=O)N2 (stereo not drawn) | -8.03 |

| Compound | cytotoxicity at 10 µM [%] |
| --- | --- |
| CCc1c(C(=O)N2CCCN(C(C)=O)CC2)cnn1C(C)(C)C | -3.93 |
| CCC(C)(C)NC(=O)C1CC(=O)N(CC2CC2)C1 (stereo not drawn) | -4.72 |
| Cc1ncsc1C(=O)NC1CCN(Cc2cccnc2)CC1 | -7.49 |
| CC(C)c1cc(NC(=O)CN2CCc3c(nc(C(C)C)n3C)C2)on1 | -12.3 |
| CCC(O)CN1CCN(C(=O)Cc2cc(Cl)ccc2OC)CC1 (stereo not drawn) | -10.4 |
| Cc1nc(C)n(CC2CCCN2Cc2ccn(-c3ccccc3)n2)n1 (stereo not drawn) | -5.01 |
| Cc1ccc(CN2Cc3ccccc3OC3(CCC(CO)CC3)C2)o1 (stereo not drawn) | -13.7 |
| COCCNC(=O)[C@H]1CN(Cc2cccs2)C[C@H]2OCC[C@@H]12 | 4 |
| COc1ccc(CN2CCOC3(CCCN(c4cnccn4)C3)C2)cc1 (stereo not drawn) | 10.5 |
| CC(C)N1[C@H](CN(C)C)C[C@@H]2CN(c3ncc(F)cn3)CC[C@@H]21 | 11.7 |
| CCN(C)c1ncnc2c1CCN(S(=O)(=O)c1ccccc1)CC2 | -106 |
| c1cncc(O[C@@H]2CC[C@H]3[C@H]2OCCN3C2CCCC2)c1 | 1.76 |
| O=C1NC(c2ccccc2)=N[C@@]12CC[C@@H]1CN(CC3CC3)C[C@@H]12 | 9.79 |
| CNC(=O)CN1CCOCC2(CN(CCC(F)(F)F)CCO2)C1 (stereo not drawn) | 3.59 |
| c1ccc(NC[C@@H]2CCC[C@@H]3CN(Cc4cc[nH]n4)C[C@@H]32)nc1 | -111 |
| Cc1noc([C@H]2C[C@H]3OCC[C@H]3N(Cc3cccs3)C2)n1 | -96.3 |
| COCCN1C[C@@H]2[C@@H](OC)CCN(Cc3ccncc3)[C@@H]2C1 | 5.16 |
| CC(C)=CCN1C[C@@H]2CC[C@H]1CN(S(=O)(=O)c1cccnc1)C2 | 3.26 |
| CC(C)NC(=O)N1C[C@@H]2C[C@H](C(=O)N3CCCC3)[C@H](C1)O2 | -101 |
| CN(C)S(=O)(=O)N1C[C@@H]2C[C@H](C(=O)Nc3cccnc3)[C@H](C1)O2 | -71.7 |

— ChEMBL document CHEMBL4513216, “Probing the Open Global Health Chemical Diversity Library for Multistage-Active Starting Points for Next-Generation Antimalarials” (ACS Infect Dis, 2020)
